Experimental data taken from ChEMBL document CHEMBL4689842, “EUbOPEN Chemogenomics Library wave 1” (2021).

Test system: U2OS
Assay: Multiplex assay against U2OS
Assay type: toxicity, cell-based
Conditions: human
In short: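 Four dyes were applied at seeding to live cells: Hoechst33342, BioTracker Green Microtubule Cytoskeleton Dye, MitoTracker Red and Annexin V Alexa Fluor 680. Imaging after compound addition used a CQ1 microscope at 37°C and 5% CO2. CellPathfinder machine-learning gating then sorted cells into Hoechst high-intensity objects or normal cells, normal cells into healthy, pyknosed or fragmented nuclei, and pyknosed cells into mitotic or apoptotic, with tubulin, mitochondrial-mass and membrane-permeability phenotypes given as per cents of healthy-nucleus cells.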

[1] = 12 h, 1 µM, compound concentration 1 uM, replicate 1
[2] = 12 h, 1 µM, compound concentration 1 uM, replicate 2
[3] = 12 h, 10 µM, compound concentration 10 uM, replicate 1
[4] = 12 h, 10 µM, compound concentration 10 uM, replicate 2
[5] = 24 h, 1 µM, compound concentration 1 uM, replicate 1
[6] = 24 h, 1 µM, compound concentration 1 uM, replicate 2
[7] = 24 h, 10 µM, compound concentration 10 uM, replicate 1
[8] = 24 h, 10 µM, compound concentration 10 uM, replicate 2

C=CCn1c(=O)c2cnc(Nc3ccc(N4CCN(C)CC4)cc3)nc2n1-c1cccc(C(C)(C)O)n1 [ADAVOSERTIB] was tested, and the “Population Apoptotic (%)” value [1] was 43%, the “Population Fragmented Nuclei (%)” value [1] was 11% and the “Population Healthy Nuclei (%)” value [1] was 60%. For the same molecule, the “Population Hoechst High Intensity Objects (%)” value [1] was 3%, the “Population Membrane Permeable-Phenotype (%)” value [1] was 23% and the “Population Mitochondria Different-Phenotype (%)” value [1] was 15%. The “Population Mitotic Cells (%)” value [1] was 56%, the “Population Normal (%)” value [1] was 96% and the “Population Pyknosed Nuclei (%)” value [1] was 27%. The “Population Tubulin-Different-Phenotype (%)” value [1] was 21%, the “Total Cell Count” value [1] was 153 and the “Population Apoptotic (%)” value [2] was 12%. For the same molecule, the “Population Fragmented Nuclei (%)” value [2] was 16%, the “Population Healthy Nuclei (%)” value [2] was 62% and the “Population Hoechst High Intensity Objects (%)” value [2] was 5%. The “Population Membrane Permeable-Phenotype (%)” value [2] was 13%, the “Population Mitochondria Different-Phenotype (%)” value [2] was 5% and the “Population Mitotic Cells (%)” value [2] was 87%. The “Population Normal (%)” value [2] was 94%, the “Population Pyknosed Nuclei (%)” value [2] was 21% and the “Population Tubulin-Different-Phenotype (%)” value [2] was 23%. For the same molecule, the “Total Cell Count” value [2] was 165, the “Population Apoptotic (%)” value [3] was 40% and the “Population Fragmented Nuclei (%)” value [3] was 25%. For the same molecule, the “Population Healthy Nuclei (%)” value [3] was 13%, the “Population Hoechst High Intensity Objects (%)” value [3] was 8% and the “Population Membrane Permeable-Phenotype (%)” value [3] was 42%. The “Population Mitochondria Different-Phenotype (%)” value [3] was 47%, the “Population Mitotic Cells (%)” value [3] was 59% and the “Population Normal (%)” value [3] was 91%. The “Population Pyknosed Nuclei (%)” value [3] was 60%, the “Population Tubulin-Different-Phenotype (%)” value [3] was 80% and the “Total Cell Count” value [3] was 167. The “Population Apoptotic (%)” value [4] was 44%, the “Population Fragmented Nuclei (%)” value [4] was 22% and the “Population Healthy Nuclei (%)” value [4] was 14%. The “Population Hoechst High Intensity Objects (%)” value [4] was 28%, the “Population Membrane Permeable-Phenotype (%)” value [4] was 37% and the “Population Mitochondria Different-Phenotype (%)” value [4] was 62%. The “Population Mitotic Cells (%)” value [4] was 55%, the “Population Normal (%)” value [4] was 71% and the “Population Pyknosed Nuclei (%)” value [4] was 62%. For the same molecule, the “Population Tubulin-Different-Phenotype (%)” value [4] was 75%, the “Total Cell Count” value [4] was 76 and the “Population Apoptotic (%)” value [5] was 62%. For the same molecule, the “Population Fragmented Nuclei (%)” value [5] was 20%, the “Population Healthy Nuclei (%)” value [5] was 41% and the “Population Hoechst High Intensity Objects (%)” value [5] was 8%. The “Population Membrane Permeable-Phenotype (%)” value [5] was 30%, the “Population Mitochondria Different-Phenotype (%)” value [5] was 25% and the “Population Mitotic Cells (%)” value [5] was 37%. The “Population Normal (%)” value [5] was 91%, the “Population Pyknosed Nuclei (%)” value [5] was 38% and the “Population Tubulin-Different-Phenotype (%)” value [5] was 38%. For the same molecule, the “Total Cell Count” value [5] was 155, the “Population Apoptotic (%)” value [6] was 50% and the “Population Fragmented Nuclei (%)” value [6] was 22%. The “Population Healthy Nuclei (%)” value [6] was 51%, the “Population Hoechst High Intensity Objects (%)” value [6] was 9% and the “Population Membrane Permeable-Phenotype (%)” value [6] was 21%. For the same molecule, the “Population Mitochondria Different-Phenotype (%)” value [6] was 26%, the “Population Mitotic Cells (%)” value [6] was 50% and the “Population Normal (%)” value [6] was 90%. For the same molecule, the “Population Pyknosed Nuclei (%)” value [6] was 26%, the “Population Tubulin-Different-Phenotype (%)” value [6] was 31% and the “Total Cell Count” value [6] was 149. The “Population Apoptotic (%)” value [7] was 64%, the “Population Fragmented Nuclei (%)” value [7] was 36% and the “Population Healthy Nuclei (%)” value [7] was 11%. The “Population Hoechst High Intensity Objects (%)” value [7] was 13%, the “Population Membrane Permeable-Phenotype (%)” value [7] was 76% and the “Population Mitochondria Different-Phenotype (%)” value [7] was 82%. For the same molecule, the “Population Mitotic Cells (%)” value [7] was 35%, the “Population Normal (%)” value [7] was 86% and the “Population Pyknosed Nuclei (%)” value [7] was 51%. The “Population Tubulin-Different-Phenotype (%)” value [7] was 88%, the “Total Cell Count” value [7] was 165 and the “Population Apoptotic (%)” value [8] was 68%. For the same molecule, the “Population Fragmented Nuclei (%)” value [8] was 42%, the “Population Healthy Nuclei (%)” value [8] was 15% and the “Population Hoechst High Intensity Objects (%)” value [8] was 22%. For the same molecule, the “Population Membrane Permeable-Phenotype (%)” value [8] was 75%, the “Population Mitochondria Different-Phenotype (%)” value [8] was 62% and the “Population Mitotic Cells (%)” value [8] was 31%. The “Population Normal (%)” value [8] was 77%, the “Population Pyknosed Nuclei (%)” value [8] was 42% and the “Population Tubulin-Different-Phenotype (%)” value [8] was 75%. For the same molecule, the “Total Cell Count” value [8] was 67.
